≈ marks a conversion by molar mass, not a printed value. Calls of active or inactive are those of the source. The rule behind the calls is not given here.
Columns and labels:
[1] = test system: Mycolicibacterium diernhoferi; assay: Antibacterial activity against Mycobacterium diernhoferi DSM 43542 assessed as growth inhibition after 24 to 48 hrs; assay type: functional
[2] = test system: Nocardia sp.; assay: Antibacterial activity against Nocardia sp. DSM 43069 assessed as growth inhibition after 24 to 48 hrs; assay type: functional
[3] = test system: Mycobacterium sp.; assay: Antibacterial activity against Mycobacterium sp. DSM 43270 assessed as growth inhibition after 24 to 48 hrs; assay type: functional
[4] = Antifungal activity against Trichosporon oleaginosus DSM 11815 assessed as growth inhibition after 24 to 48 hrs; assay type: functional; details: Cutaneotrichosporon oleaginosum
Summary of the method: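 Yeast pre-grown at 30 °C and 160 rpm for 24−48 h, then adjusted to OD548 0.1. Tested by 1:1 serial dilution in 96-well plates in MYC medium (1.0% glucose, 1.0% phytone peptone, 50 mM HEPES, pH 7.0). MIC was the lowest concentration preventing visible growth.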

[5] = test system: Chromobacterium violaceum; assay: Antibacterial activity against Chromobacterium violaceum DSM 30191 assessed as growth inhibition after 24 to 48 hrs; assay type: functional
[6] = test system: Paenibacillus polymyxa; assay: Antibacterial activity against Paenibacillus polymyxa DSM 36 assessed as growth inhibition after 24 to 48 hrs; assay type: functional
[7] = test system: A549; assay: Cytotoxicity against human A549 cells after 5 days by MTT assay; assay type: functional; details: A549, 120 h, read-out: LD50 (the source's name)
Summary of the method: (§1)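 A549, KB-3-1 and mouse fibroblast L929 cells cultured in DMEM plus 10% FBS at 37 °C, 10% CO2. IC50 determined by MTT assay in 96-well microplates; methanol served as negative control.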

[8] = test system: SK-OV-3; assay: Cytotoxicity against human SKOV3 cells after 5 days by MTT assay; assay type: functional; details: SK-OV-3, 120 h, read-out: LD50 (the source's name)
Summary of the method: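 Human ovarian carcinoma SKOV3 cells maintained in McCoy's medium with 10% FBS, 37 °C, 10% CO2. IC50 obtained from MTT assay in 96-well plates, with methanol as negative control.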

[9] = Cytotoxicity against HUVEC after 5 days by MTT assay; assay type: cell-based; details: human, HUVEC cells
Summary of the method: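 Nontransformed HUVEC kept in EBM-2 with 10% FBS at 37 °C under 10% CO2. MTT read-out in 96-well plates gives the IC50, with methanol as negative control.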

[10] = test system: Mucor hiemalis; assay: Antifungal activity against Mucor hiemalis DSM 2656 assessed as growth inhibition after 24 to 48 hrs; assay type: functional
Summary of the method: (§2)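 Fungi pre-grown at 30 °C and 160 rpm for 24−48 h. Tested by 1:1 serial dilution in 96-well microtiter plates in MYC medium (1.0% glucose, 1.0% phytone peptone, 50 mM HEPES, pH 7.0). MIC was the lowest concentration preventing visible growth.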

[11] = test system: Wickerhamomyces anomalus; assay: Antifungal activity against Wickerhamomyces anomalus DSM 6766 assessed as growth inhibition after 24 to 48 hrs; assay type: functional
Summary of the method: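 Yeast grown at 30 °C, 160 rpm for 24−48 h and adjusted to OD548 0.1, then tested by 1:1 serial dilution in MYC medium (1.0% glucose, 1.0% phytone peptone, 50 mM HEPES, pH 7.0) in 96-well plates. MIC taken as the lowest concentration preventing visible growth.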

[12] = test system: Aspergillus flavus; assay: Antifungal activity against Aspergillus flavus DSM 1959 assessed as growth inhibition after 24 to 48 hrs; assay type: functional
Summary of the method: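 Fungus grown at 30 °C, 160 rpm for 24−48 h, then tested by 1:1 serial dilution in MYC medium (1.0% glucose, 1.0% phytone peptone, 50 mM HEPES, pH 7.0) in 96-well plates. MIC read as the lowest concentration preventing visible growth.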

[13] = test system: Aspergillus fumigatus; assay: Antifungal activity against Aspergillus fumigatus DSM 15966 assessed as growth inhibition after 24 to 48 hrs; assay type: functional; summary of the method: as §2
[14] = Cytotoxicity against human KB3-1 cells after 5 days by MTT assay; assay type: functional; details: KB 3-1, 120 h, read-out: LD50 (the source's name); summary of the method: as §1
[15] = test system: L929; assay: Cytotoxicity against mouse L929 cells after 5 days by MTT assay; assay type: functional; details: L929, 120 h, read-out: LD50 (the source's name); summary of the method: as §1

With `CN[C@@H]1[C@H](O[C@H]2[C@H](O[C@H]3[C@H](O)[C@@H](O)[C@H](N=C(N)N)[C@@H](O)[C@@H]3N=C(N)N)O[C@@H](C)[C@]2(O)C=O)O[C@@H](CO)[C@H](O)[C@H]1O.CN[C@@H]1[C@H](O[C@H]2[C@H](O[C@H]3[C@H](O)[C@@H](O)[C@H](N=C(N)N)[C@@H](O)[C@@H]3N=C(N)N)O[C@@H](C)[C@]2(O)C=O)O[C@@H](CO)[C@H](O)[C@H]1O.O=S(=O)(O)O.O=S(=O)(O)O.O=S(=O)(O)O` [STREPTOMYCIN SULFATE] the MIC [1] was < 0.52 µg/mL, the MIC [2] was < 0.52 µg/mL and the MIC [3] was 2.1 µg/mL. The MIC [4] was 0.1 µg/mL and the MIC [5] was 2.1 µg/mL.

`CN(C)[C@@H]1C(O)=C(C(N)=O)C(=O)[C@@]2(O)C(O)=C3C(=O)c4c(O)cccc4[C@@](C)(O)[C@H]3[C@H](O)[C@@H]12.Cl` [OXYTETRACYCLINE HYDROCHLORIDE] showed an MIC [6] of 6.7 µg/mL.

In the case of `COC1=CC(=O)O[C@H](c2coc(/C(=C/c3ccc(Cl)[nH]3)CO)n2)[C@@H]1C`, the MIC [1] is reported as “inactive”, the CC50 [7] is reported as > 27.1 µM and the CC50 [8] is reported as > 27.4 µM. The IC50 at 120 h [9] was > 27.4 µM, the MIC [2] was “inactive” and the MIC [3] was “inactive”. For the same compound, the MIC [6] was “inactive”, the MIC [10] was 33.3 µg/mL (≈ 91.3 µM) and the MIC [4] was “inactive”. The MIC [11] was “inactive”, the MIC [12] was “inactive” and the MIC [13] was “inactive”. The CC50 [14] was > 27.4 µM, the MIC [5] was “inactive” and the CC50 [15] was > 27.4 µM.

For `OC[C@H]1O[C@H](Oc2cccc3nc4c(O)cccc4nc23)[C@@H](O)[C@@H]1O`, the MIC [1] was 66.6 µg/mL (≈ 193 µM), the MIC [2] was “inactive” and the MIC [6] was “inactive”. For the same compound, the MIC [10] was “inactive”, the MIC [4] was “inactive” and the MIC [11] was “inactive”. The MIC [12] was “inactive”, the MIC [13] was 33.3 µg/mL (≈ 96.7 µM) and the MIC [5] was “inactive”.

Compound `Oc1cccc2nc3c(O)cccc3nc12` has an MIC [1] of 33.3 µg/mL (≈ 157 µM), a CC50 [7] of 5.65 µM and a CC50 [8] of 2.59 µM. It also gave an IC50 at 120 h [9] of 3.81 µM, an MIC [2] of 33.3 µg/mL (≈ 157 µM) and an MIC [3] of 66.7 µg/mL (≈ 314 µM). For the same compound, the MIC [6] was 66.7 µg/mL (≈ 314 µM), the MIC [10] was 33.3 µg/mL (≈ 157 µM) and the MIC [4] was “inactive”. For the same compound, the MIC ([11]; Hansenula anomala) was 33.3 µg/mL (≈ 157 µM), the MIC [12] was “inactive” and the MIC [13] was “inactive”. The CC50 [14] was 5.81 µM, the MIC [5] was 66.7 µg/mL (≈ 314 µM) and the CC50 [15] was 11.3 µM.

With `C[C@@H]1[C@H](O)[C@@H](C)/C=C/C=C/CC/C=C/C=C/C=C/C=C/[C@H](O[C@@H]2O[C@H](C)[C@@H](O)[C@H](N)[C@@H]2O)C[C@@H]2O[C@](O)(C[C@@H](O)[C@H](O)CC[C@@H](O)C[C@@H](O)C[C@@H](O)CC(=O)O[C@H]1C)C[C@H](O)[C@H]2C(=O)O.O` the MIC [10] was 2.1 µg/mL and the MIC ([11]; Hansenula anomala) was 0.52 µg/mL.

With `C[C@@H]1[C@H](O)[C@@H](C)/C=C/C=C/C=C/C=C/C=C/C=C/C=C/[C@H](O[C@@H]2O[C@H](C)[C@@H](O)[C@H](N)[C@@H]2O)C[C@@H]2O[C@](O)(C[C@@H](O)C[C@@H](O)[C@H](O)CC[C@@H](O)C[C@@H](O)CC(=O)O[C@H]1C)C[C@H](O)[C@H]2C(=O)O` [AMPHOTERICIN B] the MIC [12] was 1 µg/mL (≈ 1.08 µM) and the MIC [13] was < 0.52 µg/mL.

— ChEMBL document CHEMBL3108779, “Pyrronazols, metabolites from the myxobacteria Nannocystis pusilla and N. exedens, are unusual chlorinated pyrone-oxazole-pyrroles” (J Nat Prod, 2014)
